Results taken from ChEMBL document CHEMBL3804761, “Synthesis of a stable and orally bioavailable englerin analogue” (Bioorg Med Chem Lett, 2016).
Calls of active or inactive are those of the source. The calls are words filed in the database; no cut-off is given here.

Assays:
NCI-H460 = assay: Growth inhibition of human NCI-H460 cells incubated for 48 hrs by sulforhodamine B assay; assay type: functional; conditions: NCI-H460, 48 h; for CC50: read-out: pLC50 (the source's name) (converted); for TGI: read-out: pTGI (converted)
In short: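 NCI 60-cell-line panel, standard protocol. Cells exposed to compound for two days, growth read by sulforhodamine B staining. Tested at five 10-fold dilutions, top concentration 100 µM, to give dose-response curves.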

NCI/ADR-RES = assay: Growth inhibition of human NCI/ADR-RES cells assessed as cell growth at 10 uM incubated for 48 hrs by sulforhodamine B assay relative to control; assay type: functional; conditions: read-out: Activity
In short: (§1)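 Run in the standard NCI 60-cell-line screen. Cells were exposed to drug for two days, and the read-out was sulforhodamine B staining. Compound was tested at a single final concentration of 10 µM in every line, and results are reported as growth percent.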

[1] = Plasma concentration in mouse at 100 mg/kg, po administered through gavage after 30 mins by LC-MS/MS analysis; assay type: ADME, organism-based
In short: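 Oral gavage to mice in Labrasol vehicle (compound dissolved directly at 20 mg/mL); dose groups 5, 10, 50 and 100 mg/kg. Plasma sampled 30 min after dosing. Analysis by HPLC-MS/MS: acetonitrile protein precipitation with lorazepam internal standard, C18 UPLC column, calibration range 5-500 ng/mL.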

[2] = molecular target: Protein kinase C (PKC) (Homo sapiens) (UniProt O94806+P41743+P17252+P05129+Q05655+P05771+Q05513+Q02156+P24723+Q15139+Q04759); assay: Activation of PKC in human 786-0 cells at 1 uM; assay type: cell-based
[3] = Plasma concentration in mouse at 20 mg/kg, po administered through gavage after 1 hr by LC-MS/MS analysis; assay type: ADME, organism-based
In short: (§2)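 Ten mice given 20 mg/kg by oral gavage in Labrasol (20 mg/mL solution). Two mice sacrificed at each of 5 min, 15 min, 1 h, 4 h and 8 h. Plasma measured by LC-MS/MS after acetonitrile precipitation with lorazepam internal standard on a C18 UPLC column (calibration 5-500 ng/mL). Mean of two animals per time point.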

EKVX [4] = assay: Growth inhibition of human EKVX cells incubated for 48 hrs by sulforhodamine B assay; assay type: functional
In short: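 Run in the NCI 60-cell-line protocol, with 2-day drug exposure and sulforhodamine B read-out. Dose-response testing used five 10-fold dilutions starting from a high concentration of 100 µM.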

[5] = Plasma concentration in mouse at 20 mg/kg, po administered through gavage after 8 hrs by LC-MS/MS analysis; assay type: ADME, organism-based; in short: as §2
[6] = Toxicity in po dosed mouse administered through gavage; assay type: organism-based; conditions: in vivo
EKVX [7] = assay: Growth inhibition of human EKVX cells assessed as cell growth at 10 uM incubated for 48 hrs by sulforhodamine B assay relative to control; assay type: functional; conditions: read-out: Activity; in short: as §1
[8] = Plasma concentration in mouse at 20 mg/kg, po administered through gavage after 0.083 hrs by LC-MS/MS analysis; assay type: ADME, organism-based; in short: as §2
[9] = AUClast in mouse at 20 mg/kg, po administered through gavage up to 8 hrs by LC-MS/MS analysis; assay type: ADME, organism-based; design: time < 8 hr, dose 20 mg/kg, route oral; conditions: in vivo
In short: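 Mice received 20 mg/kg by oral gavage as a 20 mg/mL solution in Labrasol. Two mice were sacrificed at each of 5 min, 15 min, 1 h, 4 h and 8 h, ten mice in total. Plasma was precipitated with acetonitrile containing lorazepam internal standard and analysed by C18 UPLC-MS/MS, calibrated over 5-500 ng/mL. AUClast was calculated from these time points.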

[10] = Plasma concentration in mouse at 20 mg/kg, po administered through gavage after 4 hrs by LC-MS/MS analysis; assay type: ADME, organism-based; in short: as §2
[11] = Plasma concentration in mouse at 20 mg/kg, po administered through gavage after 0.25 hrs by LC-MS/MS analysis; assay type: ADME, organism-based; in short: as §2

CC(C)[C@@]12C[C@@H](NC(=O)CO)[C@@](C)(O1)[C@@H]1CC[C@@H](C)[C@H]1[C@@H]2OC(=O)c1ccc2ccccc2c1
GI50 (NCI-H460): 20.4 µM
CC50 (NCI-H460): 79.4 µM
TGI (NCI-H460): 40.7 µM
growth at 10 µM (NCI/ADR-RES): 46.8%

C/C(=C\C(=O)O[C@H]1[C@@H]2[C@H](C)CC[C@H]2[C@]2(C)O[C@@]1(C(C)C)C[C@H]2NC(=O)CO)c1ccccc1
GI50 (NCI-H460): 38 µM
CC50 (NCI-H460): > 100 µM
TGI (NCI-H460): > 100 µM
growth at 10 µM (NCI/ADR-RES): 72.2%

CC(C)[C@@]12C[C@@H](NC(=O)CF)[C@@](C)(O1)[C@@H]1CC[C@@H](C)[C@H]1[C@@H]2OC(=O)/C=C/c1ccccc1
growth at 10 µM (NCI/ADR-RES): 98.5%

CC(C)[C@@]12C[C@@H](NC(=O)CO)[C@@](C)(O1)[C@@H]1CC[C@@H](C)[C@H]1[C@@H]2OC(=O)/C=C/c1ccccc1
concentration at 0.5 h [1]: ≤ 700 ng/mL
Activity [2]: inactive
concentration at 1 h [3]: 73.2 ng/mL
GI50 (EKVX [4]): 11.2 µM
CC50 (EKVX [4]; read-out: pLC50 (the source's name) (converted)): > 50.1 µM
TGI (EKVX [4]; read-out: pTGI): > 50.1 µM
concentration at 8 h [5]: 67.8 ng/mL
GI50 (NCI-H460): 17 µM
CC50 (NCI-H460): > 50.1 µM
TGI (NCI-H460): > 50.1 µM
MTD [6]: 50 mg/kg
growth at 10 µM (NCI/ADR-RES): 42.9%
growth at 10 µM (EKVX [7]): 69%
concentration at 0.083 h [8]: 10 ng/mL
AUC(0-t) at 8 h [9]: 524 ng·h/mL
concentration at 4 h [10]: 59 ng/mL
concentration at 0.25 h [11]: 40.7 ng/mL

CC(C)[C@@]12C[C@@H](NC(=O)CO)[C@@](C)(O1)[C@@H]1CC[C@@H](C)[C@H]1[C@@H]2OC(=O)/C=C/C1CCCCC1
GI50 (NCI-H460): > 44.7 µM
CC50 (NCI-H460): > 44.7 µM
TGI (NCI-H460): > 44.7 µM
growth at 10 µM (NCI/ADR-RES): 94.8%
